Data published in ChEMBL document CHEMBL4428110, “Synthesis and bioactivity of novel isoxazole chalcone derivatives on tyrosinase and melanin synthesis in murine B16 cells for the treatment of vitiligo” (Bioorg Med Chem, 2016).
Activity calls are given as the source filed them. No cut-off for these calls is given here.

How the values were obtained:
[1] = biological target: T1, Tyrosinase (Mus musculus) (UniProt P11344); test: Activation of tyrosinase in mouse B16F10 cells assessed as melanin production at 50 uM after 48 hrs by spectrophotometric analysis relative to control; format: cell-based
T1 sequence (whole entry): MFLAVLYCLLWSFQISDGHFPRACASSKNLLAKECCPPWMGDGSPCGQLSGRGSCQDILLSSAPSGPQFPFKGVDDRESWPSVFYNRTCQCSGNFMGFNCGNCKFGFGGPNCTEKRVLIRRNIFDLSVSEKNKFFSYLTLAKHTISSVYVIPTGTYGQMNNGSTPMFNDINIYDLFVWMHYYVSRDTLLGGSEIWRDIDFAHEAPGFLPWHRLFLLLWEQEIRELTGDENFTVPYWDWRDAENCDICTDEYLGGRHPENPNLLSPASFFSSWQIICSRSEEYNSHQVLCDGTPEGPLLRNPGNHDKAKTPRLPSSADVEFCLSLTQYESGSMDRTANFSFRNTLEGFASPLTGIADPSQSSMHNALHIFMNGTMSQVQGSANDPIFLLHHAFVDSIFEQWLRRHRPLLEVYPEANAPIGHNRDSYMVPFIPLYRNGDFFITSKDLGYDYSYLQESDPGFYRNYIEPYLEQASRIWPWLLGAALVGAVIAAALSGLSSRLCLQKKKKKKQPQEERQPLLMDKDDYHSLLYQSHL
Summary of the method: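 B16F10 cells grown in DMEM with 10% heat-inactivated FBS and penicillin/streptomycin at 37 °C, 5% CO2. Seeded at 5×10⁵ cells/well in 6-well plates for 24 h, then exposed to 50 μM compound for 48 h. After a cold PBS wash, cells were lysed in RIPA buffer 40 min on ice and dissolved in 1 M NaOH 2 h at 60 °C. Melanin was read at 405 nm and normalized; three separate experiments.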

B16-F10 = test: Cytotoxicity against mouse B16F10 cells assessed as reduction in cell viability at 50 uM after 24 hrs by CCK-8 assay; format: cell-based; details: b16-f10, 24 h
Summary of the method: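 Viability: B16F10 cells (DMEM, 10% FBS, 37 °C, 5% CO2) plated at 5×10³ cells/well in 96-well plates, left 12 h, then given fresh medium with 50 μM compound for 24 h. After a cold PBS wash, CCK-8 added for 2 h at 37 °C and absorbance read at 450 nm. Proliferation expressed relative to untreated control; mean ± SD of three experiments.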

Tyrosinase = biological target: T2, Tyrosinase (Agaricus bisporus, UniProt O42713); test: Activation of mushroom tyrosinase using L-tyrosine as substrate preincubated for 5 mins followed by substrate addition measured after 30 mins by ELISA
T2 sequence (O42713 whole entry): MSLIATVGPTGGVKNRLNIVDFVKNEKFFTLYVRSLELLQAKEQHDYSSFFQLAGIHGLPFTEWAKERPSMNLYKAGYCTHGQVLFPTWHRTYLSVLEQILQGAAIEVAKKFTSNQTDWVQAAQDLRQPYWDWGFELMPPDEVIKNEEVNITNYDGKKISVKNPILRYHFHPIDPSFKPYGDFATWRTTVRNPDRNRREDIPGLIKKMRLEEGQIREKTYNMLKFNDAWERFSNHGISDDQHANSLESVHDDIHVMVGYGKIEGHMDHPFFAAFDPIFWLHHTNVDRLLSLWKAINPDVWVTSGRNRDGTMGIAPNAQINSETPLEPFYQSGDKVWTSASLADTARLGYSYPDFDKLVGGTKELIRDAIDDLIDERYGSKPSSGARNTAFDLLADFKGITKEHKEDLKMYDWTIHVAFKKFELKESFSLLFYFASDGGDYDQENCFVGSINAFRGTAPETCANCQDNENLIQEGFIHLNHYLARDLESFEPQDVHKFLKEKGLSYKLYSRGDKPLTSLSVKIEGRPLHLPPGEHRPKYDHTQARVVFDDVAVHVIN
Summary of the method: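 Mushroom tyrosinase activation: test compounds (0.5–300 μM) in DMSO preincubated with enzyme 5 min at 25–30 °C, then L-tyrosine (2 mM, 0.1 mL) added and incubated a further 30 min; absorbance read at 490 nm. Rate of activation = [(C−D)−(A−B)]/(A−B)×100, A being the enzyme-only system. EC50 reported as mean ± SD of three independent experiments.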

[2] = biological target: T1, Tyrosinase (Mus musculus); test: Potency index, ratio of compound activity to 8-MOP activity for tyrosinase activation in mouse B16F10 cells assessed as melanin production; format: cell-based

Activity [1]	EC50 (Tyrosinase)	Ratio [2]	SMILES	Activity (B16-F10)
Active	2.5 µM	–	O=C(/C=C/c1ccccc1)c1ccc(OCc2cc(-c3ccc(Cl)c(Cl)c3)no2)cc1	Non-Toxic
Active	3 µM	–	O=C(/C=C/c1ccccc1)c1ccc(OCc2cc(-c3ccc(Cl)c(F)c3)no2)cc1	Non-Toxic
–	23.8 µM	–	O=C(/C=C/c1ccccc1)c1ccc(OCc2cc(-c3cccc(Cl)c3)no2)cc1	Non-Toxic
463%	1.3 µM	3	O=C(/C=C/c1ccccc1)c1ccc(OCc2cc(-c3ccc(F)c(F)c3)no2)cc1	Non-Toxic
–	35.6 µM	–	Cc1ccc(-c2cc(COc3ccc(C(=O)/C=C/c4ccccc4)cc3)on2)o1	Non-Toxic
438%	> 100 µM	4	O=C(/C=C/c1ccccc1)c1ccc(OCc2cc(-c3ccc4c(c3)OCCO4)no2)cc1	Non-Toxic
–	11.9 µM	–	O=C(/C=C/c1ccccc1)c1ccc(CCc2cn(Cc3cccc(Cl)c3)nn2)cc1	–
–	23.9 µM	–	O=C(/C=C/c1ccccc1)c1ccc(CCc2cn(Cc3ccc(Cl)cc3)nn2)cc1	–
–	17.1 µM	–	Cc1ccc(/C=C/C(=O)c2ccc3nc(NC(=O)c4ccccc4)sc3c2)cc1	–
57%	12.7 µM	–	O=C(/C=C/c1ccccc1)c1ccc(OCc2cc(-c3cc(Cl)cc(Cl)c3)no2)cc1	Non-Toxic
–	65.3 µM	–	COc1ccccc1-c1cc(COc2ccc(C(=O)/C=C/c3ccccc3)cc2)on1	Non-Toxic
–	14.6 µM	–	O=C(/C=C/c1ccccc1)c1ccc(CCc2cn(Cc3ccc(F)cc3)nn2)cc1	–
–	28.9 µM	–	CN(C)c1ccc(-c2cc(COc3ccc(C(=O)/C=C/c4ccccc4)cc3)on2)cc1	Non-Toxic
–	56.2 µM	–	O=C(/C=C/c1ccccc1)c1ccc(OCc2cc(-c3cccs3)no2)cc1	Non-Toxic
–	> 100 µM	–	O=C(/C=C/c1ccccc1)c1ccc(OCc2cc(-c3ccc([N+](=O)[O-])cc3)no2)cc1	Non-Toxic
Active	25.5 µM	–	O=C(/C=C/c1ccccc1)c1ccc(OCc2cc(-c3cccc(OC(F)(F)F)c3)no2)cc1	Non-Toxic
–	1.71 µM	–	O=C(/C=C/c1ccccc1)c1ccc(CCc2cn(Cc3ccc(Cl)c(Cl)c3)nn2)cc1	–
–	21.1 µM	–	O=C(/C=C/c1ccc(Cl)cc1)c1ccc(NC(=O)c2ccccc2)cc1	–
–	37.4 µM	–	COc1cccc(Cn2cc(CCc3ccc(C(=O)/C=C/c4ccccc4)cc3)nn2)c1	–
–	8.1 µM	–	O=C(/C=C/c1ccccc1)c1ccc(OCc2cc(-c3ccc(Cl)cc3)no2)cc1	Non-Toxic
–	11.4 µM	–	O=C(/C=C/c1ccccc1)c1ccc(OCc2cc(-c3ccc(I)o3)no2)cc1	Non-Toxic
–	25.8 µM	–	Cc1ccc(S(=O)(=O)Nc2ccc(C(=O)/C=C/c3ccc(Cl)cc3)cc2)cc1	–
–	6.4 µM	–	O=C(/C=C/c1ccccc1)c1ccc(OCc2cc(-c3ccc(F)cc3)no2)cc1	Non-Toxic
–	9.6 µM	–	O=C(/C=C/c1ccc(Cl)cc1)c1ccc2nc(NC(=O)c3ccccc3)sc2c1	–
–	47.2 µM	–	COc1ccc(-c2cc(COc3ccc(C(=O)/C=C/c4ccccc4)cc3)on2)cc1	Non-Toxic
330%	21.3 µM	4	O=C(/C=C/c1ccccc1)c1ccc(OCc2cc(-c3cccc(F)c3)no2)cc1	Non-Toxic
–	78.1 µM	–	O=C(/C=C/c1ccccc1)c1ccc(OCc2cc(-c3ccccc3)no2)cc1	Non-Toxic
–	30.6 µM	–	Nc1nc2ccc(C(=O)/C=C/c3ccc(Cl)cc3)cc2s1	–
115%	14.8 µM	–	COc1c2occc2cc2ccc(=O)oc12 [METHOXSALEN]	–
–	5.6 µM	–	O=C(/C=C/c1ccccc1)c1ccc(CCc2cn(Cc3cccc(F)c3)nn2)cc1	–
